According to ChEMBL document CHEMBL1125226, “Antineoplastic activity of didemnin congeners: nordidemnin and modified chain analogues” (1991):

Tests used:
Assay type in all cases: functional, Mus musculus
[1] = system: P388; experiment: Antitumor activity (T/C) was evaluated from the median survival time of treated mice (T) over that of control mice (C) at a dose of 0.06 mg/kg/day
Procedure, shortened: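 CDF1 female mice (BALB/c ♀ × DBA/2 ♂) given 10⁶ P388 cells ip on day 0. Drug in 2% methanol given ip on days 1, 5 and 9, 10 mice per group and more controls. Toxicity is survivors on day 5, with weight change between days 1 and 5. Mortality followed 30 days. T/C% is treated over control median survival (NCI method), significant at ≥125%.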

[2] = system: P388; experiment: Average weight change of animals between day 1 and day 5 after tumor implementation at a dose of 0.25 mg/kg/day
Procedure, shortened: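 P388 leukemia: CDF1 female mice were inoculated ip with 10⁶ cells on day 0. Treatment in 2% methanol was given ip on days 1, 5 and 9, with 10 mice per group and a larger control group. Body weight was recorded on days 1 and 5 post-implant, and the average change was reported.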

[3] = system: B16; experiment: Antitumor activity against B16 melanoma from B6 D2 F1 female mice evaluated as average weight change of animals between day 1 and day 5 after tumor implementation at a dose of 0.06 mg/kg/day
Procedure, shortened: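 B16 melanoma in B6D2F1 female mice: 0.5 mL of tumor homogenate (1 g in 9 mL 0.9% saline) was given ip on day 0. Ip dosing was on days 1, 5 and 9. The readout was the average body weight change between day 1 and day 5 after tumor implantation.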

`COc1ccc(C[C@H]2C(=O)O[C@H](C)[C@H](NC(=O)[C@@H](CC(C)C)N(C)C(=O)C3CCCN3C(=O)[C@@H](C)O)C(=O)NC(C(C)C)[C@H](O)CC(=O)O[C@@H](C(C)C)C(=O)[C@H](C)C(=O)N[C@@H](CC(C)C)C(=O)N3CCC[C@H]3C(=O)N2C)cc1` (stereo partly drawn) [NORDIDEMNIN] gave a T/C [1] of 123%, a Body weight change [2] of -0.7 g and a Body weight change [3] of 0 g.
